# ChEMBL document CHEMBL3102806, “1,2,4-Triazole/oxime hybrids as new strategy for nitric oxide donors: Synthesis, anti-inflammatory, ulceroginicity and antiproliferative activities” (Eur J Med Chem, 2014)
# Assays:
# Assay type in all cases: functional
# U-251 = assay: Growth inhibition of human U251 cells after 48 hrs by sulforhodamine B assay; details: U-251, 48 h
# How it was run: (§1)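 NCI 60-cell-line panel, five-dose run at 10-fold dilutions from 10^-4 to 10^-8 M, 48 h continuous exposure. Viability by SRB protein stain. Percent growth is taken from time-zero, untreated-control and treated absorbances. GI50 is the concentration giving a 50% lower net protein increase than in control cells. TGI is taken at Ti = Tz, LC50 at a 50% loss of initial protein.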
# HCT-116 = assay: Growth inhibition of human HCT116 cells after 48 hrs by sulforhodamine B assay; details: HCT-116, 48 h
# How it was run: (§2)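 NCI full ~60 cell line panel. Five 10-fold concentrations from 10^-4 to 10^-8 M, 48 h continuous exposure, SRB protein read-out. Time-zero, control and treated absorbances give percentage growth. GI50 is the concentration where [(Ti−Tz)/(C−Tz)]×100 = 50; TGI is where Ti = Tz; LC50 is where [(Ti−Tz)/Tz]×100 = −50.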
# SF-268 = assay: Growth inhibition of human SF268 cells after 48 hrs by sulforhodamine B assay; details: SF-268, 48 h
# How it was run: (§3)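 NCI 60-cell-line panel (nine tumour subpanels), five-dose format: 10-fold dilutions from 10^-4 to 10^-8 M, 48 h continuous exposure, SRB protein stain. Percent growth at each level is derived from time-zero, untreated control and treated absorbances. GI50 is the concentration where [(Ti−Tz)/(C−Tz)]×100 = 50. Values outside the tested range are reported as above or below the limit.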
# SK-MEL-2 = assay: Growth inhibition of human SK-MEL-2 cells after 48 hrs by sulforhodamine B assay; details: SK-MEL-2, 48 h; how it was run: as §1
# [1] = Growth inhibition of human OVCAR4 cells after 48 hrs by sulforhodamine B assay; details: OVCAR-4, 48 h; how it was run: as §3
# K562 = assay: Growth inhibition of human K562 cells after 48 hrs by sulforhodamine B assay; details: K562, 48 h; how it was run: as §2
# HT-29 = assay: Growth inhibition of human HT-29 cells after 48 hrs by sulforhodamine B assay; details: HT-29, 48 h; how it was run: as §2
# KM12 = assay: Growth inhibition of human KM12 cells after 48 hrs by sulforhodamine B assay; details: KM12, 48 h; how it was run: as §3
# [2] = Growth inhibition of human SF539 cells after 48 hrs by sulforhodamine B assay; details: SF-539, 48 h; how it was run: as §3
# SK-MEL-28 = assay: Growth inhibition of human SK-MEL-28 cells after 48 hrs by sulforhodamine B assay; details: SK-MEL-28, 48 h; how it was run: as §1
# [3] = Growth inhibition of human Hs 578T cells after 48 hrs by sulforhodamine B assay; how it was run: as §2
# HL-60(TB) = assay: Growth inhibition of human HL-60(TB) cells after 48 hrs by sulforhodamine B assay; details: HL-60, 48 h
# How it was run: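 NCI 60-cell panel protocol: cells exposed continuously for 48 h to five 10-fold dilutions from 10^-4 to 10^-8 M. Growth estimated by SRB protein staining with time-zero, untreated-control and treated absorbances. Percentage growth computed at each level, and GI50 taken as the concentration giving a 50% lower net protein increase than control cells.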
# SN12C = assay: Growth inhibition of human SN12C cells after 48 hrs by sulforhodamine B assay; how it was run: as §1
# T47D = assay: Growth inhibition of human T47D cells after 48 hrs by sulforhodamine B assay; how it was run: as §1
# 786-0 = assay: Growth inhibition of human 786-0 cells after 48 hrs by sulforhodamine B assay; details: 786-0, 48 h; how it was run: as §2
# MDA-MB-468 = assay: Growth inhibition of human MDA-MB-468 cells after 48 hrs by sulforhodamine B assay; details: MDA-MB-468, 48 h; how it was run: as §3
# MDA-MB-231 = assay: Growth inhibition of human MDA-MB-231 cells after 48 hrs by sulforhodamine B assay; details: MDA-MB-231, 48 h; how it was run: as §3
# SW-620 = assay: Growth inhibition of human SW620 cells after 48 hrs by sulforhodamine B assay; details: SW-620, 48 h; how it was run: as §1
# A498 = assay: Growth inhibition of human A498 cells after 48 hrs by sulforhodamine B assay; details: A498, 48 h; how it was run: as §2
# [4] = Growth inhibition of human UACC257 cells after 48 hrs by sulforhodamine B assay; details: UACC-257, 48 h; how it was run: as §1
# M14 = assay: Growth inhibition of human M14 cells after 48 hrs by sulforhodamine B assay; details: M14, 48 h; how it was run: as §3
# [5] = Growth inhibition of human OVCAR5 cells after 48 hrs by sulforhodamine B assay; details: OVCAR-5, 48 h; how it was run: as §3
# HCT-15 = assay: Growth inhibition of human HCT15 cells after 48 hrs by sulforhodamine B assay; details: HCT-15, 48 h; how it was run: as §2
# NCI-H522 = assay: Growth inhibition of human NCI-H522 cells after 48 hrs by sulforhodamine B assay; details: NCI-H522, 48 h; how it was run: as §3
# SF-295 = assay: Growth inhibition of human SF295 cells after 48 hrs by sulforhodamine B assay; details: SF-295, 48 h; how it was run: as §3
# CCRF-CEM = assay: Growth inhibition of human CCRF-CEM cells after 48 hrs by sulforhodamine B assay; how it was run: as §2
# [6] = read-out: LC50 (the source's name)
structure (smiles),measurement,setting,value
COc1ccc(-c2nnc(SCC(=O)Nc3ccc(/C(C)=N/O)cc3)n2-c2ccccc2)cc1OC,GI50,U-251,3.62 µM
same,TGI,U-251,19.6 µM
same,CC50,U-251; [6],> 100 µM
same,GI50,HCT-116,11.3 µM
same,TGI,HCT-116,> 100 µM
same,CC50,HCT-116; [6],> 100 µM
same,GI50,SF-268,3.07 µM
same,TGI,SF-268,20.3 µM
same,CC50,SF-268; [6],> 100 µM
same,GI50,SK-MEL-2,5.04 µM
same,TGI,SK-MEL-2,28.8 µM
same,CC50,SK-MEL-2; [6],> 100 µM
same,GI50,[1],> 100 µM
same,TGI,[1],> 100 µM
same,CC50,[1]; [6],> 100 µM
same,GI50,K562,> 100 µM
same,TGI,K562,> 100 µM
same,CC50,K562; [6],> 100 µM
same,GI50,HT-29,> 100 µM
same,TGI,HT-29,> 100 µM
same,CC50,HT-29; [6],> 100 µM
same,GI50,KM12,> 100 µM
same,TGI,KM12,> 100 µM
same,CC50,KM12; [6],> 100 µM
same,GI50,[2],4.77 µM
same,TGI,[2],38.8 µM
same,CC50,[2]; [6],> 100 µM
same,GI50,SK-MEL-28,> 100 µM
same,TGI,SK-MEL-28,> 100 µM
same,CC50,SK-MEL-28; [6],> 100 µM
same,GI50,[3],3.75 µM
same,TGI,[3],> 100 µM
same,CC50,[3]; [6],> 100 µM
same,GI50,HL-60(TB),> 100 µM
same,TGI,HL-60(TB),> 100 µM
same,CC50,HL-60(TB); [6],> 100 µM
same,GI50,SN12C,26.2 µM
same,TGI,SN12C,> 100 µM
same,CC50,SN12C; [6],> 100 µM
same,GI50,T47D,9.45 µM
same,TGI,T47D,> 100 µM
same,CC50,T47D; [6],> 100 µM
same,GI50,786-0,14.9 µM
same,TGI,786-0,> 100 µM
same,CC50,786-0; [6],> 100 µM
same,GI50,MDA-MB-468,16.4 µM
same,TGI,MDA-MB-468,> 100 µM
same,CC50,MDA-MB-468; [6],> 100 µM
same,GI50,MDA-MB-231,4.26 µM
same,TGI,MDA-MB-231,23.8 µM
same,CC50,MDA-MB-231; [6],> 100 µM
same,GI50,SW-620,> 100 µM
same,TGI,SW-620,> 100 µM
same,CC50,SW-620; [6],> 100 µM
same,GI50,A498,2.72 µM
same,TGI,A498,46.1 µM
same,CC50,A498; [6],> 100 µM
same,GI50,[4],> 100 µM
same,TGI,[4],> 100 µM
same,CC50,[4]; [6],> 100 µM
same,GI50,M14,97.4 µM
same,TGI,M14,> 100 µM
same,CC50,M14; [6],> 100 µM
same,GI50,[5],> 100 µM
same,TGI,[5],> 100 µM
same,CC50,[5]; [6],> 100 µM
same,GI50,HCT-15,> 100 µM
same,TGI,HCT-15,> 100 µM
same,CC50,HCT-15; [6],> 100 µM
same,GI50,NCI-H522,21.4 µM
same,TGI,NCI-H522,> 100 µM
same,CC50,NCI-H522; [6],> 100 µM
same,GI50,SF-295,3.39 µM
same,TGI,SF-295,37.7 µM
same,CC50,SF-295; [6],> 100 µM
same,GI50,CCRF-CEM,> 100 µM
same,TGI,CCRF-CEM,> 100 µM
same,CC50,CCRF-CEM; [6],> 100 µM
